Laboratory results from PubChem BioAssay AID493079 (The Scripps Research Institute Molecular Screening Center, 2011).
Calls of active or inactive are those of the source.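 Rule for the calls: active = IC50 of 10 µM or lower for blocking Epstein-Barr viral protein EBNA-1 from binding DNA; inactive = IC50 above 10 µM.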

These compounds were tested against EBNA-1 DNA-binding domain (Epstein-Barr virus) (assay: EBNA-1 DNA-binding inhibitor potency, late-stage follow-up, biochemical, fluorescence polarization, dose response, assay provider data (AID 493079)). Conditions: recombinant EBNA1 DBD, Cy5-DNA fluorescence polarization.
Method in brief: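 Signal: Cy5 fluorescence polarization; assay system: EBNA-1 DBD (aa 448-610), E. coli-expressed; compound dosing: dose-response series of powder compound samples; probe or stimulus: Cy5 hairpin DNA probe, 36 bp; measure: IC50 from lowered polarization, reflecting more unbound DNA probe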
For COCCn1c(C)cc(C(=O)CSc2nnnn2-c2ccccc2)c1C, the IC50 was > 148 µM (inactive). In the case of Cc1cc(C(=O)CSc2nnnn2-c2ccc(Cl)cc2)c(C)n1CC1CCCO1 (stereo not given), the IC50 is reported as > 148 µM (inactive). With Cc1ccc(C(=O)Nc2nc3ccc(Br)cc3s2)cc1C the IC50 was > 148 µM (inactive). For CS(=O)(=O)c1ccc2nc(NC(=O)c3cccc(Cl)c3)sc2c1, the IC50 was > 148 µM (inactive). In the case of COc1ccc(C(=O)Nc2nc3ccc(S(C)(=O)=O)cc3s2)cc1, the IC50 is reported as “inactive”. In the case of Cc1ccc(C(=O)Nc2nc3ccc(S(C)(=O)=O)cc3s2)cc1, the IC50 is reported as > 148 µM (inactive). With Cc1cc(C(=O)CSc2nnnn2-c2ccccc2)c(C)n1Cc1cccs1 the IC50 was > 148 µM (inactive). CS(=O)(=O)c1ccc2nc(NC(=O)c3cccc(F)c3)sc2c1 was tested, and the IC50 was > 148 µM (inactive). For Cc1cc(C(=O)CSc2nnnn2-c2ccccc2)c(C)n1C, the IC50 was “inactive”. With CS(=O)(=O)c1ccc2nc(NC(=O)c3ccccc3Cl)sc2c1 the IC50 was > 148 µM (inactive). For Cc1ccc(-n2nnnc2SCC(=O)c2cc(C)n(CC3CCCO3)c2C)cc1 (stereo not given), the IC50 was 5.47 µM. With O=C(CSc1nnnn1-c1ccccc1)c1ccn(CC2CCCO2)c1 (stereo not given) the IC50 was > 148 µM (inactive). With COc1ccccc1C(=O)Nc1nc2ccc(S(C)(=O)=O)cc2s1 the IC50 was > 148 µM (inactive). For Cc1cc(C(=O)CSc2nnnn2-c2cccc(F)c2)c(C)n1CC1CCCO1 (stereo not given), the IC50 was > 148 µM (inactive). For Cc1ccc(C(=O)Nc2nc3cc(F)ccc3s2)cc1C, the IC50 was > 148 µM (inactive). For Cc1cc(C(=O)CSc2nnnn2C)c(C)n1CC1CCCO1 (stereo not given), the IC50 was > 148 µM (inactive). With COc1cccc(C(=O)Nc2nc3ccc(S(C)(=O)=O)cc3s2)c1 the IC50 was “inactive”. With CS(=O)(=O)c1ccc2nc(NC(=O)c3ccccc3F)sc2c1 the IC50 was > 148 µM (inactive). In the case of CS(=O)(=O)c1ccc2nc(NC(=O)c3ccc(Cl)cc3)sc2c1, the IC50 is reported as “inactive”. With Cc1ccc(C(=O)Nc2nc3cc(Br)ccc3s2)cc1C the IC50 was > 148 µM (inactive). For Cc1ccccc1C(=O)Nc1nc2ccc(S(C)(=O)=O)cc2s1, the IC50 was > 148 µM (inactive). For COc1cccc2sc(NC(=O)c3ccc(C)c(C)c3)nc12, the IC50 was > 148 µM (inactive). With COc1ccc2sc(NC(=O)c3ccc(C)c(C)c3)nc2c1 the IC50 was > 148 µM (inactive). For Cc1cc(C(=O)CSc2nnnn2C2CC2)c(C)n1CC1CCCO1 (stereo not given), the IC50 was “inactive”. In the case of CCn1c(C)cc(C(=O)CSc2nnnn2-c2ccccc2)c1C, the IC50 is reported as > 148 µM (inactive). Cc1ccccc1-n1nnnc1SCC(=O)c1cc(C)n(CC2CCCO2)c1C (stereo not given) was tested, and the IC50 was > 148 µM (inactive). For COc1ccc(-n2nnnc2SCC(=O)c2cc(C)n(CC3CCCO3)c2C)cc1 (stereo not given), the IC50 was “inactive”. COc1ccc2nc(NC(=O)c3ccc(C)c(C)c3)sc2c1 was tested, and the IC50 was > 148 µM (inactive). Cc1cccc(C(=O)Nc2nc3ccc(S(C)(=O)=O)cc3s2)c1 was tested, and the IC50 was “inactive”. With Cc1cccc(-n2nnnc2SCC(=O)c2cc(C)n(CC3CCCO3)c2C)c1 (stereo not given) the IC50 was > 148 µM (inactive).
